Bioassay records from PubChem BioAssay.
NRP1-CendR mod – NRP-1/CendR interaction modulation; AID 602438; 0.85% of 360,000 active; FAM-RPARPAR peptide binding to NRP-1, fluorescence polarization; O14786; inhibition, % at 25 µM;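 active means inhibition or corrected inhibition above about 18%, plus a signal ratio from 0.5 to 1.5, limit read from the data, passing the limit was not always enough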
V-ATPase pHluor – regulators of yeast V-ATPase proton transport; 0.37% of 350,000 active; AID 504577; S. cerevisiae, pHLuorin cytosolic pH fluorescence; response, % at 10 µM; in the data active means response mostly above about 7.3%, no sharp cut-off; inactive means mostly below about 5.4%; further: actives read high
CR mimetic SO – yeast age-related superoxide inhibition as caloric restriction mimetic; S. cerevisiae aged cells, superoxide DHE fluorescence; stronger effect = lower value; superoxide response (% of plate mean), % at 10 µM; 0.18% of 330,000 active; AID 2690;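 active means superoxide response under a set limit, about three screen SD below normal, cut at about 65% in these data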;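 further: yeast aged for seven days with compound at 30 °C before DHE staining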
T cruzi repl – blocks replication of Trypanosoma cruzi; AID 1885; inhibition, % (concentration not given with the values); 1.4% of 300,000 active; T. cruzi beta-gal in NIH3T3, luminescence, 90 h;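 active means mean inhibition across valid replicates above about 55%, limit read from the data; inconclusive means mean below that limit but half or more replicates reach it; inactive means mean below it, under half of replicates reach it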;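 further: signal also drops with host cell toxicity which is not excluded here; higher percent means less beta-gal luminescence so fewer parasites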
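Assay system: NIH/3T3 fibroblasts plus reporter T. cruzi. Amount: NIH/3T3 cells, 5,000 per well. Buffer or medium: DMEM, 2% fetal bovine serum. Doses: compound pinned at 50 nL/well, DMSO. Schedule: ≥90 h infection period, 3 h prior cell attachment. Signal: luminescent β-galactosidase signal after 60 min lysis. Read-out: parasite load inhibition, %.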
HIF act – HIF pathway transcriptional activation; 0.32% of 300,000 active; activation, % at 7.5 µM (by protocol); AID 1910; U2OS HRE-luciferase reporter, luminescence; normalized: DMSO 0%, desferrioxamine 100%;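 active means mean activation of at least 10% of the iron chelator positive control signal, with at least half of replicates also reaching 10%; inconclusive means mean and replicate majority disagree about reaching 10%; inactive means mean and most replicates under 10%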
AI-2 QS mod – Vibrio harveyi AI-2 quorum sensing modulation; Vibrio harveyi JMH597 AI-2 luminescence/OD600 ratio, 9 h; stronger effect = lower value; strain lacks LuxN and CqsS sensors; 0 = neutral-control median; activity change, % at 7.5 µM; 0.4% of 300,000 active; in the data active means activity change below about -75%, passing the limit was not always enough; inconclusive means no clear call, values can overlap the other calls;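 further: luminescence divided by OD600 gain over 9 h not by final OD600 alone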
JMH597 growth – retest Vibrio harveyi JMH597 growth inhibition; OD600 absorbance, 9 h; lacks LuxN and CqsS sensors; 1% of 750 active; growth inhibition, % at 7.5 µM; shares compounds with AI-2 QS mod;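 active means every replicate shows growth inhibition above 50%; inconclusive means at least half, but not all, replicates pass that cutoff; inactive means fewer than half of replicates pass it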
BB721 lum counter – retest counter-screen: lowers luminescence of constitutive-QS Vibrio harveyi BB721; shares compounds with AI-2 QS mod; 9 h; inhibition, % at 7.5 µM; 95% of 750 active; AID 2727;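 active means inhibition above about 80% in every replicate, not just on average, limit read from the data; inconclusive means at least half of replicates past the limit, but not all; inactive means fewer than half of replicates past the limit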
BB721 growth rt – retest Vibrio harveyi BB721 growth inhibition; shares compounds with AI-2 QS mod; OD600 absorbance, 9 h; growth inhibition, % at 7.5 µM; 3% of 750 active; AID 2728;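 active means every replicate shows growth inhibition above 50%; inconclusive means at least half but not all replicates above 50% inhibition; inactive means under half of replicates above 50% inhibition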
JMH597 AI-2 mod – Vibrio harveyi AI-2 signaling luminescence modulation – JMH597 strain, confirmation; 97% of 750 active; shares compounds with AI-2 QS mod; AID 2736; inhibition, % at 7.5 µM; Vibrio harveyi JMH597 AI-2 quorum sensing luminescence, 9 h; luxN and CqsS knockout, AI-2 only;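 active means every replicate shows more than 75% inhibition of signal versus neutral control wells; inconclusive means half to three quarters of replicates exceed 75% inhibition; inactive means fewer than half of replicates exceed 75% inhibition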
Of the large screens only hits and unclear results are named; the others gave an inactive call (follow-up assays come after a bar, where shown). The list is not random: actives were taken first. Their share in the collection is about 3%.

C[n+]1c2n(c3ccccc31)N=C(c1ccc(Cl)cc1)CS2	none
Cc1cc(C)n(CCN(C)C(=O)CCc2nnc(CCC3CCCCC3)o2)n1	none
O=C(Nc1cccc(Cl)c1)OCCOc1ccccc1	AI-2 QS mod -86.7 | JMH597 growth inactive | BB721 lum counter 91.5 | BB721 growth rt inactive | JMH597 AI-2 mod 92.0
COc1ccc(S(=O)(=O)N2C[C@@H](O)COC[C@@H]3O[C@H](CC(=O)NCCCN4CCOCC4)CC[C@H]32)cc1	none (no result: V-ATPase pHluor, CR mimetic SO, T cruzi repl, HIF act, AI-2 QS mod)
Cc1cc(C)cc(NC(=O)Cn2nnc3ccccc3c2=O)c1	AI-2 QS mod -82.9 | JMH597 growth inactive | BB721 lum counter 96.0 | BB721 growth rt inactive | JMH597 AI-2 mod 97.4
CCCCC(CCC(=O)Nc1ccn(-c2ccccc2)n1)C(=O)O (centres undefined)	none
COc1cc(C)ccc1OCCCCNCc1ccccc1	none
CCCc1cc(C(=O)Nc2ccc(F)c(Cl)c2)no1	AI-2 QS mod -82 | JMH597 growth inactive | BB721 lum counter 96 | BB721 growth rt inactive | JMH597 AI-2 mod 97
O=C(CN1C(=O)c2ccccc2C1=O)Nc1ccc(S(=O)(=O)NCC2CCCO2)cc1 (centres undefined)	AI-2 QS mod -91 (no result: HIF act) | JMH597 growth inactive | BB721 lum counter 96 | BB721 growth rt inactive | JMH597 AI-2 mod 97
O=C(COC(=O)/C=C/c1ccccc1)NCc1ccc2c(c1)OCO2	none (no result: T cruzi repl, HIF act, AI-2 QS mod)
O=C(/C=C/c1ccccc1)NCc1ccc2c(c1)OCO2	AI-2 QS mod -94.0 | JMH597 growth inactive | BB721 lum counter 97.9 | BB721 growth rt inactive | JMH597 AI-2 mod 98.3
O=C1COc2ccc(C(=O)COC(=O)/C=C/c3ccc(Br)o3)cc2N1	AI-2 QS mod -96 | JMH597 growth inactive | BB721 lum counter 99 | BB721 growth rt inactive | JMH597 AI-2 mod 99
Nc1c(C(=O)O)sc2nc(-c3ccccc3)cc(-c3ccc(Cl)cc3)c12	none
Cc1ccccc1OCCNC(=O)/C=C/c1ccccc1	AI-2 QS mod -82 | JMH597 growth inactive | BB721 lum counter 94 | BB721 growth rt inactive | JMH597 AI-2 mod 96
O=C(Nc1ccc2cccnc2c1)c1ccc(Br)cc1	none
O=C(Nc1ccccc1F)C1CC1c1ccccc1 (centres undefined)	AI-2 QS mod -83.8 | JMH597 growth inactive | BB721 lum counter 91.7 | BB721 growth rt inactive | JMH597 AI-2 mod 93.2
CCOC(=O)C1=C(c2ccccc2)OC(N)=C(C#N)C1C1CCCCC1 (centres undefined)	none
Cc1cc(C(F)(F)Cl)n2ncc(-c3ccccn3)c2n1	none
CC(=O)Nc1ccc(NS(=O)(=O)c2ccc(-c3csc(C)n3)s2)cc1	none
O=C(COc1nncc2ccccc12)Nc1ccc(F)c(F)c1	AI-2 QS mod -96.4 | JMH597 growth inactive | BB721 lum counter 99.2 | BB721 growth rt inactive | JMH597 AI-2 mod 99.4
Cc1ccccc1OCCC(=O)Nc1ccc(F)c(Cl)c1	AI-2 QS mod -93 | JMH597 growth inactive | BB721 lum counter 97 | BB721 growth rt inactive | JMH597 AI-2 mod 98
CC(=O)c1ccc(NCCC(=O)c2ccccc2)cc1	AI-2 QS mod -83 | JMH597 growth inactive | BB721 lum counter 93 | BB721 growth rt inactive | JMH597 AI-2 mod 95
O=S(=O)(c1ccc(Cl)cc1)N1CCN(Cc2ccncc2)CC1	none
O=C(Cc1ccc(Cl)cc1)Nc1ccc(S(=O)(=O)Nc2ncccn2)cc1	AI-2 QS mod -92 | JMH597 growth inactive | BB721 lum counter 98 | BB721 growth rt inactive | JMH597 AI-2 mod 99
CC(C)c1ccc(NC(=O)COc2nncc3ccccc23)cc1	AI-2 QS mod -96.1 | JMH597 growth inactive | BB721 lum counter 99.5 | BB721 growth rt inconclusive | JMH597 AI-2 mod 99.6
COc1ccc(CC(=O)Nc2ccc(C(N)=O)cc2)cc1	AI-2 QS mod inconclusive | JMH597 growth inactive | BB721 lum counter 85 | BB721 growth rt inactive | JMH597 AI-2 mod 89
CCn1c(CNC(=O)c2cc(OC)c(OC)c(OC)c2)cc2ccccc21	none
O=C(CNC(=O)c1cccs1)OCc1ccc(Br)cc1	AI-2 QS mod inconclusive | JMH597 growth inactive | BB721 lum counter 91 | BB721 growth rt inactive | JMH597 AI-2 mod 92
COc1ccc(-c2cc3nc(NCc4ccc(NC(C)=O)cc4)n(C)c(=O)c3s2)cc1OC	none (no result: V-ATPase pHluor, CR mimetic SO, T cruzi repl, HIF act, AI-2 QS mod)
COCCCN1C(=O)c2ccc(C(=O)N3CCN(c4ccc(OC)cc4)CC3)cc2C1=O	none
CN(C)S(=O)(=O)c1ccc(NC(=O)CN2CCC(Cc3ccccc3)CC2)cc1	AI-2 QS mod -91 | JMH597 growth inactive | BB721 lum counter 94 | BB721 growth rt inactive | JMH597 AI-2 mod 96
O=C(NCc1ccccn1)c1cc(-c2ccc(Cl)cc2)oc1C(F)(F)F	none
Cc1ccccc1OCCNC(=O)c1ccc2ccccc2n1	AI-2 QS mod -78 | JMH597 growth inactive | BB721 lum counter 91 | BB721 growth rt inactive | JMH597 AI-2 mod 94
CCOc1ccc(-c2ncncc2-c2ccccc2OC)c(O)c1	none
COc1ccc(OCC(O)CN2CCC(CN3C(=O)c4cccc5cccc(c45)C3=O)CC2)cc1 (centres undefined)	none
O=C(NCc1ccco1)c1ccc(Cn2cc([N+](=O)[O-])cn2)o1	none
CCOc1cc2c3c(c1)C1(C(=O)N3C(C)(C)CC2C)C(C#N)=C(N)N2C(=C1C#N)Nc1ccccc12 (centres undefined)	none
Clc1ccc(-c2c[n+](Cc3ccc(Cl)cc3Cl)c3n2CCCCC3)cc1	none
Cc1ccc(Oc2ccc(NC(=O)c3ccco3)cc2)cc1	AI-2 QS mod -97.3 | JMH597 growth inactive | BB721 lum counter 99.7 | BB721 growth rt inconclusive | JMH597 AI-2 mod 99.8
CCN(CC(=O)Nc1c(F)cccc1F)C(=O)CSc1nc2ccccc2o1	none
CC1=C(C(=O)N2CCOCC2)C(c2ccccc2F)C2=C(CCCC2=O)N1 (centres undefined)	none
O=C(Nc1ccc(Nc2ccccc2)cc1)c1cccc(F)c1	AI-2 QS mod -77 | JMH597 growth inactive | BB721 lum counter 86 | BB721 growth rt inactive | JMH597 AI-2 mod 90
COC(=O)c1cccc(NC(=O)Cn2cnc3ccccc3c2=O)c1	AI-2 QS mod -94 | JMH597 growth inactive | BB721 lum counter 99 | BB721 growth rt inactive | JMH597 AI-2 mod 99
COc1cccc(CC(=O)Nc2ccc(S(=O)(=O)Nc3nccs3)cc2)c1	none (no result: T cruzi repl, HIF act, AI-2 QS mod)
Cc1ccc(C(=O)CCC(=O)Nc2cccc(C)c2)cc1	AI-2 QS mod -89.2 | JMH597 growth inactive | BB721 lum counter 95.6 | BB721 growth rt inactive | JMH597 AI-2 mod 97.1
O=C(O)C(=Cc1ccncc1)c1cccc2ccccc12	none (no result: CR mimetic SO, T cruzi repl, HIF act, AI-2 QS mod)
